ERp5 block – ERp5 (human) disulfide isomerase inhibition. inhibition, % at 9.99 µM. actives 0.05% (n = 350,000). ERp5 insulin aggregation, absorbance 650 nm, 90 min. AID 651711. Q15084;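 active = mean replicate inhibition above about 25%, with every replicate also reaching it, limit read from the data, passing the limit was not always enough; inconclusive = only one of those two criteria met; inactive = neither criterion met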
Target sequence (Q15084 whole entry, looked up): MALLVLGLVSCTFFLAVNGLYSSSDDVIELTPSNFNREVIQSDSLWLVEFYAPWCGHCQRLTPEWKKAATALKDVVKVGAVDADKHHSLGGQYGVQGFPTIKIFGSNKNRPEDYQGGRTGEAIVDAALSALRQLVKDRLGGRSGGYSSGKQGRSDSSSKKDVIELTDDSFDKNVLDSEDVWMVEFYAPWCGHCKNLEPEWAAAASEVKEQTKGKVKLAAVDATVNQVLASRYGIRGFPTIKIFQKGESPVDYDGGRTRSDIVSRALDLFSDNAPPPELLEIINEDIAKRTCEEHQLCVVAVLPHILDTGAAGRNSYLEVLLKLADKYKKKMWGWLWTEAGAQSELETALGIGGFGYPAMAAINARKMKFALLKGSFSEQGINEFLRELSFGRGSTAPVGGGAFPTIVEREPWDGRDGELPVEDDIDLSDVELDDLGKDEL
CAL PDZ FP-1 – human CAL PDZ-peptide interaction inhibition; Q9HD26; purified CAL PDZ, TMR-peptide fluorescence polarization, 1 h; inhibition, % at 20 µM; actives 0.02% (n = 330,000); AID 504414;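 active = highest replicate inhibition of at least 40%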;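 note: plate controls were DMSO neutral control wells for no effect and unlabeled competitor peptide control wells for full effect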
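Test system: tagged CAL PDZ domain / Buffer or medium: sodium phosphate/NaCl buffer pH 7.4 with TCEP, IgG, Thesit / Reagent: TMR-labelled reporter peptide T*-PRC34 bound in PDZ groove / Compound dosing: single point, 20 µM / Schedule: 1 h incubation at room temperature before polarization reading / Technique: fluorescence polarization (mP) / Benchmarks: unlabelled peptide, DMSO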
CAL PDZ FP-2 – inhibitors of human CAL PDZ peptide binding; Q9HD26; purified CAL PDZ, TMR-peptide fluorescence polarization, 1 h; inhibition, % at 24.9 µM; actives 0.92% (n = 300,000);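 active = mean inhibition of at least 30% with at least half of replicates also reaching 30%; inconclusive = no clear call, values can overlap the other calls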;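 note: 0% = DMSO neutral control and 100% = excess unlabeled competitor peptide PRC23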
PDI turbidity – PDI (human) enzyme inhibition | actives 0.052% (n = 350,000) | inhibition, % at 10 µM | PDI insulin aggregation turbidity, A650, 90 min;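 active = mean inhibition across replicates of 30% or more, whatever share of single replicates reach that level; inconclusive = mean inhibition below 30% while every single replicate reaches 30%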
Rin1-Abl PPI inh – blocks binding of human Rin1 to Abl; P00519+Q13671; TR-FRET Rin1/Abl binding, biochemical; inhibition, % at 7.35 µM; actives 0.4% (n = 360,000); AID 588664; in the data active = inhibition above about 5%, passing the limit was not always enough
ERAP1 HTS inh – blocks human ERAP1 aminopeptidase activity; Q9NZ08; recombinant ERAP1, Leu-AMC fluorescence, 60 min; inhibition, % at 10.7 µM; actives 0.15% (n = 340,000); AID 652197;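 active = mean replicate inhibition of at least 30%, or all replicates individually reaching that 30% level; inactive = mean below 30% and not every replicate reaching it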;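 note: 0% = neutral control wells and 100% = L-leucinethiol positive control wells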
Numbers without * were called inactive; ? = inconclusive; / = no result given. A selection: hits, their analogues and other compounds. The true share with any hit is near 1.1%.

SMILES | ERp5 block | CAL PDZ FP-1 | CAL PDZ FP-2 | PDI turbidity | Rin1-Abl PPI inh | ERAP1 HTS inh
Cc1noc(C)c1NC(=O)Nc1cccc2c1O[C@@H](CN(C)S(=O)(=O)c1ccc(Cl)cc1)[C@@H](C)CN([C@H](C)CO)C2=O | 15 | / | / | / | / | 1
CN1C(=O)c2cc(NC(=O)NC3CCCC3)ccc2OC[C@H]2O[C@@H](CC(=O)NCC3CC3)CC[C@@H]21 | 10 | / | / | / | / | 0
COc1ccc(NS(=O)(=O)c2cc(NC(=O)c3cnccn3)ccc2OC)cc1Br | 2 | -1 | 71* | 1 | 0 | -3
CCC(=O)N1C[C@H](C)[C@H](OC)CN(C)C(=O)c2cc(NC(=O)CC(F)(F)F)ccc2OC[C@@H]1C | -1 | / | / | / | / | -8
C[C@@H]1CN([C@@H](C)CO)C(=O)c2cccc(NS(=O)(=O)c3ccc(Cl)cc3)c2O[C@H]1CN(C)Cc1ccc(C(F)(F)F)cc1 | 4 | / | / | / | / | 2
Cc1ccnn1CC(=O)N/N=C/c1ccc([N+](=O)[O-])s1 | 0 | -1 | 87* | -9 | -1 | 5
COc1ccc(OCC(=O)Nc2nc3c(s2)CCCC3)cc1 | 2 | -2 | 72* | -4 | 1 | 0
CN(C)S(=O)(=O)c1cccc(COC(=O)c2ccc(Cl)cc2O)c1 | 3 | 0 | 4 | -7 | -2 | /
Cc1ccc(C(=O)N2CCCC(CCC(=O)NCc3ccccc3F)C2)cn1 (centres undefined) | 4 | -1 | -2 | 5 | 2 | 2
COc1ccc(NC(=O)Nc2ccc3c(c2)CC(=O)N([C@H](C)CO)C[C@H](C)[C@H](CN(C)C(=O)NC(C)C)O3)cc1 | -1 | / | / | / | / | 0
CCCn1nnc(NC(=O)c2cccc(Cl)c2)n1 | / | / | -2 | 6 | 2 | /
CS(=O)(=O)N1[C@H](C(=O)NC2CCC2)[C@@H](CO)[C@@H]2Cn3c(ccc(-c4cccc(F)c4)c3=O)[C@@H]21 | 2 | / | / | / | / | -1
O=C(Nc1ccc(-c2ccccc2)cc1)c1ccco1 | -1 | 0 | 8 | 0 | 3 | 41*
CCC(=O)Nc1ccc2c(c1)C(=O)N(C)[C@H]1CC[C@@H](CC(=O)NCC3CC3)O[C@@H]1CO2 | 78* | / | / | / | / | -2
Cc1ccccc1-c1ccc([C@@H]2[C@H](CO)N3CCCCN(CC4CCOCC4)C[C@@H]23)cc1 | 6 | / | / | / | / | -1
C[C@@H]1CN([C@@H](C)CO)C(=O)c2cc(C#C[C@@H](C)O)cnc2O[C@H]1CN(C)Cc1cncnc1 | 17 | / | / | / | / | -3
Cc1ccc2cccc(NC(=O)c3ccc(Br)o3)c2n1 | / | -1 | 70* | -5 | 3 | /
CCCn1nnc(NC(=O)c2ccc3c(c2)OCO3)n1 | 0 | -1 | 103* | -3 | 0 | 1
CC(C)C1CC(=O)NC(SCC(=O)Nc2ccc(Br)cc2)=C1C#N (centres undefined) | / | 0 | 57* | 21 | 1 | /
Cc1ccc(S(=O)(=O)Nc2ccc(NC(=O)Nc3cccc(C(F)(F)F)c3)cc2)cc1 | 1 | -2 | 74* | 8 | -4 | -1
CC(=O)Nc1sc2c(c1C(N)=O)CCCC2 | / | -1 | 0 | 4 | -1 | /
Cc1noc(C)c1NC(=O)N[C@@H]1C=C[C@H](CC(=O)Nc2ccccc2)O[C@@H]1CO | 1 | / | / | / | / | 2
C[C@@H]1CCCCO[C@@H](CN(C)Cc2ccncc2)[C@@H](C)CN([C@H](C)CO)C(=O)c2cc(NC(=O)Nc3cccc4ccccc34)ccc2O1 | 0 | / | / | / | / | 1
Cc1ccc2cccc(OCc3cccc([N+](=O)[O-])c3)c2n1 | 0 | / | 61* | -5 | -1 | -2
N#Cc1ccc(-c2ccc([C@H]3[C@H](CO)N4C(=O)CN(C(=O)C5CC5)C[C@@H]34)cc2)cc1 | -10 | / | / | / | / | 38*
SMILES | ERp5 block | CAL PDZ FP-1 | CAL PDZ FP-2 | PDI turbidity | Rin1-Abl PPI inh | ERAP1 HTS inh
CCn1c(SCC(=O)Nc2cc(C)on2)nnc1-c1ccc(C)cc1 | -2 | -2 | -8 | 3 | 6 | 3
O=C1NC[C@H](Cc2ccccc2)N(C[C@H]2CCCN2C[C@H](Cc2ccccc2)N2C[C@H](Cc3ccc(O)cc3)N(CCc3ccccc3)C(=O)C2=O)C1=O | -4 | -2 | -5 | 42* | -4 | 1
CC(C)(C)CC(=O)NC(=S)Nc1ccccc1[N+](=O)[O-] | 2 | 0 | 101* | -2 | 3 | 1
O=C(C[C@@H]1C[C@H]2c3cc(NC(=O)Nc4ccc(C(F)(F)F)cc4)ccc3O[C@H]2[C@H](CO)O1)NCCc1ccccc1 | 13 | / | / | / | / | 6
O=C(NNC(=O)C1CCC1)c1ccc(Br)cc1 | -7 | 0 | 50* | 1 | 0 | 2
COc1ccccc1-c1cc(-c2ccccc2)nc(SCC(=O)O)c1C#N | -6 | -9 | -2 | 4 | -1 | 42*

Assay outcomes from PubChem.
